Source: ChEMBL document CHEMBL5608214, “Novel tetrasubstituted 5-Arylamino pyrazoles able to interfere with angiogenesis and Ca2+ mobilization” (Eur J Med Chem, 2024)
Calls of active or inactive are those of the source. No cut-off for these calls is given here.

Tested on: not listed separately
Test: Antiproliferative activity against human GM06114 cells assessed as cell growth at 10 uM incubated for 48 hrs by MTT assay relative to control
Assay type: toxicity, cell-based
Settings: read-out: Activity
Method in brief: (§1)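 Cells in DMEM with 10 % FBS, 2 mM glutamine and pen-strep, 37 °C, 5 % CO₂, plated to reach 80–90 % confluence at endpoint. At 16 h, compounds were added from a 10 mM DMSO stock to 10 μM final. After 48 h, MTT (2 mg/mL in PBS) was added for 4 h, formazan dissolved in DMSO, and OD read at 570 nm. Results are % of solvent control; three runs, six replicates each, mean ± SD.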

Structure (SMILES) | viability at 48 h, 10 µM [%]
CCOC(=O)c1c(Nc2cccc3ccccc23)nn(CC(O)c2ccccc2)c1N (stereo unspecified) | 81
CCOC(=O)c1c(Nc2ccc(OC)cc2)nn(CC(O)c2ccccc2)c1N (stereo unspecified) | 70
CCOC(=O)c1c(Nc2cccc(Cl)c2)nn(CC(O)c2ccccc2)c1N (stereo unspecified) | 65
CCCC(O)Cn1nc(Nc2cccc(C(F)(F)F)c2)c(C(=O)OCC)c1N (stereo unspecified) | 71

Tested on: HUVEC
Test: Anti-angiogenetic activity in human HUVEC cells assessed as number of tube branching points at 10 uM incubated for 12 hrs by microscopy
Assay type: functional
Settings: not given
Method in brief: (§2)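 HUVEC seeded at 2 × 10⁴ cells/well onto gelled Matrigel (mixed 1:1 with EGM-2, set 30 min at 37 °C). Cells were exposed to test agents at 10 μM for 12 h with no stimulus; untreated wells served as control. Tube long axis and branching points were counted in 10 random fields per well at 10× (Angiogenesis Analyzer), giving mean tube length per well. Mean of at least three independent experiments.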

Structure (SMILES) | Activity
CCOC(=O)c1c(Nc2cccc3ccccc23)nn(CC(O)c2ccccc2)c1N (stereo unspecified) | <15

Tested on: A549
Test: Antiproliferative activity against human A549 cells assessed as cell growth at 10 uM incubated for 48 hrs by MTT assay relative to control
Assay type: functional
Settings: read-out: Activity
Method in brief: as §1

Structure (SMILES) | growth at 10 µM [%]
CCOC(=O)c1c(Nc2cccc3ccccc23)nn(CC(O)c2ccccc2)c1N (stereo unspecified) | 88
CCOC(=O)c1c(Nc2ccc(OC)cc2)nn(CC(O)c2ccccc2)c1N (stereo unspecified) | 100
CCOC(=O)c1c(Nc2cccc(Cl)c2)nn(CC(O)c2ccccc2)c1N (stereo unspecified) | 88
CCCC(O)Cn1nc(Nc2cccc(C(F)(F)F)c2)c(C(=O)OCC)c1N (stereo unspecified) | 66

Tested on: MCF7
Test: Antiproliferative activity against human MCF7 cells assessed as cell growth at 10 uM incubated for 48 hrs by MTT assay relative to control
Assay type: functional
Settings: read-out: Activity
Method in brief: as §1

Structure (SMILES) | growth at 10 µM [%]
CCOC(=O)c1c(Nc2cccc3ccccc23)nn(CC(O)c2ccccc2)c1N (stereo unspecified) | 97
CCOC(=O)c1c(Nc2ccc(OC)cc2)nn(CC(O)c2ccccc2)c1N (stereo unspecified) | 98
CCOC(=O)c1c(Nc2cccc(Cl)c2)nn(CC(O)c2ccccc2)c1N (stereo unspecified) | 101
CCCC(O)Cn1nc(Nc2cccc(C(F)(F)F)c2)c(C(=O)OCC)c1N (stereo unspecified) | 80

Tested on: HUVEC
Test: Anti-angiogenetic activity in human HUVEC cells assessed as reduction in tube branching at 10 uM incubated for 12 hrs by microscopy
Assay type: functional, cell-based
Settings: not given
Method in brief: as §2

Structure (SMILES) | Activity
CCOC(=O)c1c(Nc2cccc3ccccc23)nn(CC(O)c2ccccc2)c1N (stereo unspecified) | Active
CCOC(=O)c1c(Nc2cccc(Cl)c2)nn(CC(O)c2ccccc2)c1N (stereo unspecified) | Active

Tested on: HUVEC
Test: Anti-angiogenetic activity in human HUVEC cells assessed as reduction in tube length at 10 uM incubated for 12 hrs by microscopy
Assay type: functional, cell-based
Settings: not given
Method in brief: as §2

Structure (SMILES) | Activity
CCOC(=O)c1c(Nc2cccc3ccccc23)nn(CC(O)c2ccccc2)c1N (stereo unspecified) | Active
CCOC(=O)c1c(Nc2cccc(Cl)c2)nn(CC(O)c2ccccc2)c1N (stereo unspecified) | Active

Tested on: HeLa
Test: Antiproliferative activity against human HeLa cells assessed as cell growth at 10 uM incubated for 48 hrs by MTT assay relative to control
Assay type: functional
Settings: read-out: Activity
Method in brief: as §1

Structure (SMILES) | growth at 10 µM [%]
CCOC(=O)c1c(Nc2cccc3ccccc23)nn(CC(O)c2ccccc2)c1N (stereo unspecified) | 104
CCOC(=O)c1c(Nc2ccc(OC)cc2)nn(CC(O)c2ccccc2)c1N (stereo unspecified) | 111
CCOC(=O)c1c(Nc2cccc(Cl)c2)nn(CC(O)c2ccccc2)c1N (stereo unspecified) | 113
CCCC(O)Cn1nc(Nc2cccc(C(F)(F)F)c2)c(C(=O)OCC)c1N (stereo unspecified) | 77

Tested on: SK-OV-3
Test: Antiproliferative activity against human SK-OV-3 cells assessed as cell growth at 10 uM incubated for 48 hrs by MTT assay relative to control
Assay type: functional
Settings: read-out: Activity
Method in brief: as §1

Structure (SMILES) | growth at 10 µM [%]
CCOC(=O)c1c(Nc2cccc3ccccc23)nn(CC(O)c2ccccc2)c1N (stereo unspecified) | 116
CCOC(=O)c1c(Nc2ccc(OC)cc2)nn(CC(O)c2ccccc2)c1N (stereo unspecified) | 102
CCOC(=O)c1c(Nc2cccc(Cl)c2)nn(CC(O)c2ccccc2)c1N (stereo unspecified) | 100
CCCC(O)Cn1nc(Nc2cccc(C(F)(F)F)c2)c(C(=O)OCC)c1N (stereo unspecified) | 102

Tested on: MDA-MB-231
Test: Antiproliferative activity against human MDA-MB-231 cells assessed as cell growth at 10 uM incubated for 48 hrs by MTT assay relative to control
Assay type: functional
Settings: read-out: Activity
Method in brief: as §1

Structure (SMILES) | growth at 10 µM [%]
CCOC(=O)c1c(Nc2cccc3ccccc23)nn(CC(O)c2ccccc2)c1N (stereo unspecified) | 149
CCOC(=O)c1c(Nc2ccc(OC)cc2)nn(CC(O)c2ccccc2)c1N (stereo unspecified) | 147
CCOC(=O)c1c(Nc2cccc(Cl)c2)nn(CC(O)c2ccccc2)c1N (stereo unspecified) | 135
CCCC(O)Cn1nc(Nc2cccc(C(F)(F)F)c2)c(C(=O)OCC)c1N (stereo unspecified) | 109

Tested on: HepG2
Test: Antiproliferative activity against human HepG2 cells assessed as cell growth at 10 uM incubated for 48 hrs by MTT assay relative to control
Assay type: functional
Settings: read-out: Activity
Method in brief: as §1

Structure (SMILES) | growth at 10 µM [%]
CCOC(=O)c1c(Nc2cccc3ccccc23)nn(CC(O)c2ccccc2)c1N (stereo unspecified) | 118
CCOC(=O)c1c(Nc2ccc(OC)cc2)nn(CC(O)c2ccccc2)c1N (stereo unspecified) | 115
CCOC(=O)c1c(Nc2cccc(Cl)c2)nn(CC(O)c2ccccc2)c1N (stereo unspecified) | 113
CCCC(O)Cn1nc(Nc2cccc(C(F)(F)F)c2)c(C(=O)OCC)c1N (stereo unspecified) | 69

Tested on: SK-BR-3
Test: Antiproliferative activity against human SK-BR-3 cells assessed as cell growth at 10 uM incubated for 48 hrs by MTT assay relative to control
Assay type: functional
Settings: read-out: Activity
Method in brief: as §1

Structure (SMILES) | growth at 10 µM [%]
CCOC(=O)c1c(Nc2cccc3ccccc23)nn(CC(O)c2ccccc2)c1N (stereo unspecified) | 118
CCOC(=O)c1c(Nc2ccc(OC)cc2)nn(CC(O)c2ccccc2)c1N (stereo unspecified) | 115
CCOC(=O)c1c(Nc2cccc(Cl)c2)nn(CC(O)c2ccccc2)c1N (stereo unspecified) | 120
CCCC(O)Cn1nc(Nc2cccc(C(F)(F)F)c2)c(C(=O)OCC)c1N (stereo unspecified) | 118

Tested on: SK-MEL-28
Test: Antiproliferative activity against human SK-MEL-28 cells assessed as cell growth at 10 uM incubated for 48 hrs by MTT assay relative to control
Assay type: functional
Settings: read-out: Activity
Method in brief: as §1

Structure (SMILES) | growth at 10 µM [%]
CCOC(=O)c1c(Nc2cccc3ccccc23)nn(CC(O)c2ccccc2)c1N (stereo unspecified) | 141
CCOC(=O)c1c(Nc2ccc(OC)cc2)nn(CC(O)c2ccccc2)c1N (stereo unspecified) | 134
CCOC(=O)c1c(Nc2cccc(Cl)c2)nn(CC(O)c2ccccc2)c1N (stereo unspecified) | 144
CCCC(O)Cn1nc(Nc2cccc(C(F)(F)F)c2)c(C(=O)OCC)c1N (stereo unspecified) | 113

Tested on: HUVEC
Test: Anti-angiogenetic activity in human HUVEC cells assessed as relative tube length at 10 uM incubated for 12 hrs by microscopy
Assay type: functional
Settings: not given
Method in brief: as §2

Structure (SMILES) | Activity
CCOC(=O)c1c(Nc2cccc3ccccc23)nn(CC(O)c2ccccc2)c1N (stereo unspecified) | <20

Tested on: not listed separately
Test: Antiproliferative activity against human HUVEC cells assessed as cell growth at 10 uM incubated for 48 hrs by MTT assay relative to control
Assay type: toxicity, cell-based
Settings: read-out: Activity
Method in brief: as §1

Structure (SMILES) | viability at 48 h, 10 µM [%]
CCOC(=O)c1c(Nc2cccc3ccccc23)nn(CC(O)c2ccccc2)c1N (stereo unspecified) | 98
CCOC(=O)c1c(Nc2ccc(OC)cc2)nn(CC(O)c2ccccc2)c1N (stereo unspecified) | 99
CCOC(=O)c1c(Nc2cccc(Cl)c2)nn(CC(O)c2ccccc2)c1N (stereo unspecified) | 93
CCCC(O)Cn1nc(Nc2cccc(C(F)(F)F)c2)c(C(=O)OCC)c1N (stereo unspecified) | 100
